In ChEMBL document CHEMBL1125117, “Substituted 1,3-dihydro-2H-pyrrolo[2,3-b]pyridin-2-ones as potential antiinflammatory agents” (1990):

tested on: Rattus norvegicus; assay: In vivo inhibitory activity against fluid in reverse passive Arthus reaction (RPAR) assay at dose 25 mg/kg in the pleural cavity of rats.; assay type: functional; conditions: not given
Summary of the method: (§1)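 Male rats, five per group, dosed orally 1 h before iv BSA antigen (5 mg). Rabbit anti-BSA IgG (0.5 mg) given intrapleurally 30 min later. At 4 h, pleural exudate volume was measured and neutrophils counted (Coulter) after saline-EDTA lavage. Reported as % reduction in cells and fluid relative to control.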

Compound	inhibition in vivo at 25 mg/kg
Cc1c(Cl)cccc1N1C(=O)C(C)(C)c2cccnc21	0%
CC1(C)C(=O)N(c2ccc(S(C)(=O)=O)cc2)c2ncccc21	0%
CSC1(C)C(=O)N(c2ccccc2)c2ncccc21 (stereo unspecified)	53%
CC1(C)C(=O)N(c2ccc(Cl)cc2)c2ccccc21	0%
CC1(C)C(=O)N(c2ccc(F)cc2F)c2ncccc21	19%
CC1(C)C(=O)N(Cc2ccc(Cl)cc2)c2ncccc21	0%
CN1C(=O)C(C)(C)c2cccnc21	53%
CC1(Sc2ccccc2)C(=O)N(c2ccccc2)c2ncccc21 (stereo unspecified)	0%
COc1ccc(N2C(=O)C(C)(C)c3cccnc32)cc1	42%
COCCSC1(C)C(=O)N(c2ccccc2)c2ncccc21 (stereo unspecified)	23%
CC1(C)C(=O)N(Cc2ccccc2)c2ncccc21	12%
CC1(C)C(=O)Nc2ncccc21	38%
C[S+]([O-])c1ccc(N2C(=O)C(C)(C)c3cccnc32)cc1 (stereo unspecified)	0%
CC(C)N1C(=O)C(C)(C)c2cccnc21	14%
CC1(C)C(=O)N(c2cccc(C(F)(F)F)c2)c2ncccc21	10%
CCC1(CC)C(=O)N(c2ccccc2)c2ncccc21	0%

tested on: Rattus norvegicus; assay: In vivo effect on prostaglandin and leukotriene mediated production in rat pleural cavity was assessed by the inhibition of fluid volume in 5-lipoxygenase/ cyclooxygenase at dose 1.0 mg/kg; assay type: functional; conditions: not given
Summary of the method: (§2)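 Rat reversed passive Arthus pleurisy, oral dosing 1 h before challenge. BSA given iv (5 mg), then rabbit anti-BSA IgG intrapleurally 30 min later. At 4 h, exudate was collected into indomethacin/NDGA and its volume recorded. Neutrophils were counted by Coulter counter. TXB2 and LTE4 in ethanol-extracted supernatant were measured by RIA with tritiated recovery spikes. Reported as % inhibition versus control.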

Compound	inhibition in vivo at 1 mg/kg
COc1ccc2c(c1)c(CC(=O)O)c(C)n2C(=O)c1ccc(Cl)cc1 [INDOMETHACIN]	24%

tested on: Rattus norvegicus; assay: In vivo antiinflammatory activity against edema formation in the noninjected(secondary) paw of the rat (after edema stimulation) at dose 2.0 mg/kg; assay type: functional; conditions: not given

Compound	inhibition in vivo at 2 mg/kg
COc1ccc2c(c1)c(CC(=O)O)c(C)n2C(=O)c1ccc(Cl)cc1 [INDOMETHACIN]	88%

tested on: Rattus norvegicus; assay: In vivo effect on prostaglandin and leukotriene mediated production in rat pleural cavity was assessed by the inhibition of cell influx in 5-lipoxygenase/ cyclooxygenase at dose 25 mg/kg; assay type: functional; conditions: not given; summary of the method: as §2

Compound	inhibition in vivo at 25 mg/kg
CN1C(=O)C(C)(C)c2cccnc21	69%
COc1ccc(N2C(=O)C(C)(C)c3cccnc32)cc1	63%

tested on: Rattus norvegicus; assay: In vivo antiinflammatory activity against edema formation in the noninjected(secondary) paw of the rat (before edema stimulation) at dose 25 mg/kg; assay type: functional; conditions: not given
Summary of the method: (§3)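 Adjuvant arthritis in rats, prophylactic regimen. Oral dosing began 1 h before challenge and continued for 21 consecutive days. Heat-killed M. tuberculosis in paraffin oil (6 mg/mL), 0.1 mL injected into the left hind paw, with methylcellulose-treated controls. Both hind paw volumes measured by plethysmograph on day 21. Reported as % change relative to control.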

Compound	inhibition in vivo at 25 mg/kg
COc1ccc(N2C(=O)C(C)(C)c3cccnc32)cc1	0%

tested on: Rattus norvegicus; assay: In vivo effect on prostaglandin and leukotriene mediated production in rat pleural cavity was assessed by the inhibition of TXB2 in 5-lipoxygenase/ cyclooxygenase at dose 25 mg/kg; assay type: functional; conditions: not given; summary of the method: as §2

Compound	inhibition in vivo at 25 mg/kg
CN1C(=O)C(C)(C)c2cccnc21	17%
COc1ccc(N2C(=O)C(C)(C)c3cccnc32)cc1	34%

tested on: Rattus norvegicus; assay: In vivo effect on prostaglandin and leukotriene mediated production in rat pleural cavity was assessed by the inhibition of cell influx in 5-lipoxygenase/ cyclooxygenase at dose 1.0 mg/kg; assay type: functional; conditions: not given; summary of the method: as §2

Compound	inhibition in vivo at 1 mg/kg
COc1ccc2c(c1)c(CC(=O)O)c(C)n2C(=O)c1ccc(Cl)cc1 [INDOMETHACIN]	48%

target: T1, Polyunsaturated fatty acid 5-lipoxygenase (Homo sapiens) (UniProt P09917); assay: In vitro inhibitory activity against 5-lipoxygenase in human polymorphonuclear (PMN) cells; conditions: concentration not given here
T1 sequence (whole entry): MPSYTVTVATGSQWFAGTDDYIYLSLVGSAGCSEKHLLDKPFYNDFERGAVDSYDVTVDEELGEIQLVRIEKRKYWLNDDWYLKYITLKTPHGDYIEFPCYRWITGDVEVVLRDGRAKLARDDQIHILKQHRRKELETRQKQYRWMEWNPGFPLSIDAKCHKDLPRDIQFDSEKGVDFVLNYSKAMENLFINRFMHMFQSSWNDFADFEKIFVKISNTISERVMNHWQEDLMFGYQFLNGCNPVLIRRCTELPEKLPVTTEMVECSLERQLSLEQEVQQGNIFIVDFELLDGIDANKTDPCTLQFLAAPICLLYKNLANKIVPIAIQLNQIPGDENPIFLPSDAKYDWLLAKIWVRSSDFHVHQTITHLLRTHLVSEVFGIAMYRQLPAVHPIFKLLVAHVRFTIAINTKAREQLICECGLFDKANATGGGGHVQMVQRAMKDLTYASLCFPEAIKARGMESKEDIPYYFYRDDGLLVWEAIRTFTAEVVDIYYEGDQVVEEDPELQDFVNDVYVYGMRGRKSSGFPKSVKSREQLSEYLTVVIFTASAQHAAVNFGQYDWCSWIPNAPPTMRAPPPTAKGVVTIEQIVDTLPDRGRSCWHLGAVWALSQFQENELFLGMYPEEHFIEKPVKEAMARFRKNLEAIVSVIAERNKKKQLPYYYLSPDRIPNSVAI
Summary of the method: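 Human PMN neutrophils (2×10^7 cells/mL) in HEPES buffer with 1 mM CaCl2, preincubated 4 min with test compound in DMSO vehicle. Then stimulated with [14C]arachidonic acid plus calcium ionophore A23187 for 5 min and stopped with methanol. 5-HETE was quantitated by HPLC. Reported as % inhibition versus vehicle, tested at 15 μM.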

Compound	inhibition
Cc1c(Cl)cccc1N1C(=O)C(C)(C)c2cccnc21	7%
CC1(C)C(=O)N(c2ccc(S(C)(=O)=O)cc2)c2ncccc21	13%
CSC1(C)C(=O)N(c2ccccc2)c2ncccc21 (stereo unspecified)	21%
CC1(C)C(=O)N(c2ccc(F)cc2F)c2ncccc21	7%
CC1(C)C(=O)N(Cc2ccc(Cl)cc2)c2ncccc21	26%
COc1ccc(N2C(=O)C(C)(C)c3cccnc32)cc1	11%
COCCSC1(C)C(=O)N(c2ccccc2)c2ncccc21 (stereo unspecified)	0%
CC1(C)C(=O)N(Cc2ccccc2)c2ncccc21	2%
C[S+]([O-])c1ccc(N2C(=O)C(C)(C)c3cccnc32)cc1 (stereo unspecified)	11%
CC(C)N1C(=O)C(C)(C)c2cccnc21	6%
CC1(C)C(=O)N(c2cccc(C(F)(F)F)c2)c2ncccc21	34%
CCC1(CC)C(=O)N(c2ccccc2)c2ncccc21	12%

tested on: Rattus norvegicus; assay: In vivo antiinflammatory activity against edema formation in the injected(primary) paw of the rat(before edema stimulation) at dose 25 mg/kg; assay type: functional; conditions: not given; summary of the method: as §3

Compound	inhibition in vivo at 25 mg/kg
COc1ccc(N2C(=O)C(C)(C)c3cccnc32)cc1	0%

tested on: Rattus norvegicus; assay: In vivo effect on prostaglandin and leukotriene mediated production in rat pleural cavity was assessed by the inhibition of fluid volume in 5-lipoxygenase/ cyclooxygenase at dose 25 mg/kg; assay type: functional; conditions: 25 mg/kg; summary of the method: as §2

Compound	Inhibition
CN1C(=O)C(C)(C)c2cccnc21	53%

same assay, conditions: Rattus norvegicus, Pleural cavity

Compound	inhibition in vivo at 25 mg/kg
CN1C(=O)C(C)(C)c2cccnc21	53%

tested on: Rattus norvegicus; assay: In vivo antiinflammatory activity against edema formation in the noninjected(secondary) paw of the rat (before edema stimulation) at dose 2.0 mg/kg; assay type: functional; conditions: not given; summary of the method: as §3

Compound	inhibition in vivo at 2 mg/kg
COc1ccc2c(c1)c(CC(=O)O)c(C)n2C(=O)c1ccc(Cl)cc1 [INDOMETHACIN]	70%

tested on: Rattus norvegicus; assay: In vivo inhibitory activity against cells in reverse passive Arthus reaction (RPAR) assay at dose 25 mg/kg in the pleural cavity of rats.; assay type: functional; conditions: not given; summary of the method: as §1

Compound	inhibition in vivo at 25 mg/kg
Cc1c(Cl)cccc1N1C(=O)C(C)(C)c2cccnc21	14%
CC1(C)C(=O)N(c2ccc(S(C)(=O)=O)cc2)c2ncccc21	42%
CSC1(C)C(=O)N(c2ccccc2)c2ncccc21 (stereo unspecified)	34%
CC1(C)C(=O)N(c2ccc(Cl)cc2)c2ccccc21	0%
CC1(C)C(=O)N(c2ccc(F)cc2F)c2ncccc21	61%
CC1(C)C(=O)N(Cc2ccc(Cl)cc2)c2ncccc21	6%
CN1C(=O)C(C)(C)c2cccnc21	69%
CC1(Sc2ccccc2)C(=O)N(c2ccccc2)c2ncccc21 (stereo unspecified)	0%
COc1ccc(N2C(=O)C(C)(C)c3cccnc32)cc1	63%
COCCSC1(C)C(=O)N(c2ccccc2)c2ncccc21 (stereo unspecified)	26%
CC1(C)C(=O)N(Cc2ccccc2)c2ncccc21	12%
CC1(C)C(=O)Nc2ncccc21	46%
C[S+]([O-])c1ccc(N2C(=O)C(C)(C)c3cccnc32)cc1 (stereo unspecified)	39%
CC(C)N1C(=O)C(C)(C)c2cccnc21	34%
CC1(C)C(=O)N(c2cccc(C(F)(F)F)c2)c2ncccc21	35%
CCC1(CC)C(=O)N(c2ccccc2)c2ncccc21	13%
